Measured values as given in ChEMBL document CHEMBL1145451, “Discovery of isonicotinamide derived beta-secretase inhibitors: in vivo reduction of beta-amyloid” (J Med Chem, 2007).
pIC50: −log10 of the molar value.

Experiments:
[1] = Half life in rat at 2 mg/kg, iv; settings: in vivo
[2] = test system: Brain; assay: Drug level in APP-YAC mouse brain at 25 mg/kg, iv; format: ADME, organism-based; set-up: dose 25 mg/kg, route intravenous; settings: in vivo, read-out: Drug uptake
Summary of the method: (§1)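 Dose response: APP-YAC transgenic mice given i.v. bolus doses of 6.25, 12.5, 25 or 50 mg/kg; brain drug concentration determined 3.0 h post-dose.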

[3] = target: T1, Beta-secretase 1 (Homo sapiens, UniProt P56817); assay: Inhibition of BACE1 by ECL assay
T1 sequence (P56817 whole entry): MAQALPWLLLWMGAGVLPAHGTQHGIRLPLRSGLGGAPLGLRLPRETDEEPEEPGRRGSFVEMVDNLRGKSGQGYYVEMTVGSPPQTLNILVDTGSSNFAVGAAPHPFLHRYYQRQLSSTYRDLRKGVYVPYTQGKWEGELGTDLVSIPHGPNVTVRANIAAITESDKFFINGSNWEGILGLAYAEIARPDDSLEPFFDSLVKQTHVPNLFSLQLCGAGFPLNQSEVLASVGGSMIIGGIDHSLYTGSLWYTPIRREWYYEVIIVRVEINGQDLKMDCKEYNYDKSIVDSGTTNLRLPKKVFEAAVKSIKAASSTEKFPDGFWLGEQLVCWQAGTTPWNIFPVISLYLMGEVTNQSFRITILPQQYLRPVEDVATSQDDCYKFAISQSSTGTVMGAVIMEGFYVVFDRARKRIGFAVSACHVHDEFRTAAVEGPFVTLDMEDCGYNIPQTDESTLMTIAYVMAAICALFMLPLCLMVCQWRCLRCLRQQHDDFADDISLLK

[4] = Ratio of drug level in APP-YAC mouse brain to IC50 for BACE1 in HEK293T cells; format: ADME, cell-based; settings: hek-293t
[5] = Cmax in rat at 10 mg/kg, po; format: ADME, organism-based; set-up: dose 10 mg/kg, route oral; settings: in vivo
[6] = Volume of distribution in rat at 2 mg/kg, iv; format: ADME, organism-based; set-up: dose 2 mg/kg, route intravenous; settings: in vivo, read-out: Vdss
[7] = Drug level in APP-YAC mouse brain at 50 mg/kg, iv after 0.5 hrs; format: ADME, organism-based; set-up: dose 50 mg/kg, route intravenous; settings: read-out: Drug uptake
Summary of the method: (§2)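 Time course: transgenic mice expressing human WT APP from a yeast artificial chromosome given a 50 mg/kg i.v. bolus; brain drug concentration measured at 0.5, 1.5, 3 and 4.5 h post-dose.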

[8] = test system: LLC-PK1; assay: Ratio of permeability from basolateral to apical over apical to basolateral side in LLC-PK1 cells transfected with MDR1 by PGP assay; format: ADME, cell-based; settings: human
[9] = test system: Mus musculus; assay: Reduction of beta amyloid protein 40 level in transgenic APP-YAC mouse at 50 mg/kg, iv after 3 hrs relative to control; format: functional; set-up: scale not given: the % may be the effect or the level left
Summary of the method: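 APP-YAC mice (human WT APP on a yeast artificial chromosome) given i.v. bolus; brain Aβ40 measured at 0.5–4.5 h (time course, 50 mg/kg) and at 3.0 h across 6.25–50 mg/kg; reduction relative to vehicle-treated animals, Tukey-Kramer HSD statistics; γ-secretase inhibitor as positive control.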

[10] = Oral bioavailability in rat; format: ADME, organism-based; settings: in vivo
[11] = target: T1, Beta-secretase 1; assay: Inhibition of BACE1 assessed as effect on soluble APPbeta N-terminal fragment secretion in HEK293T cells; format: cell-based, HEK-293T
[12] = test system: Rattus norvegicus; assay: Plasma clearance in rat at 2 mg/kg, iv; format: ADME, organism-based; set-up: dose 2 mg/kg, route intravenous; settings: in vivo
[13] = Drug level in APP-YAC mouse brain at 50 mg/kg, iv after 4.5 hrs; format: ADME, organism-based; set-up: dose 50 mg/kg, route intravenous; settings: read-out: Drug uptake
Summary of the method: as §2

[14] = test system: Brain; assay: Drug level in APP-YAC mouse brain at 50 mg/kg, iv; format: ADME, organism-based; set-up: dose 50 mg/kg, route intravenous; settings: in vivo, read-out: Drug uptake
Summary of the method: as §1

[15] = Drug level in APP-YAC mouse brain at 20 mg/kg, iv after 30 mins; format: ADME, organism-based; set-up: dose 20 mg/kg, route intravenous; settings: read-out: Drug uptake
Summary of the method: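 Brain penetration: brain concentration in mice measured 30 min after a 20 mg/kg i.v. dose, n of 3, reported in nM.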

| Structure (SMILES) | pIC50 [3] | Ratio [4] | Ratio [8] | pIC50 [11] | concentration at 0.5 h [15] | also measured |
| --- | --- | --- | --- | --- | --- | --- |
| CC(C)S(=O)(=O)N(C)c1cc(C(=O)N[C@@H](Cc2ccccc2)[C@@H](N)CF)cc(NC[C@H]2C[C@@H]2C)n1 | 8.70 | 11.4 | > 50 | 7.31 |  | half-life [1]: 1.6 h; concentration [2]: 700 nM; Cmax [5]: 300 nM; Vd [6]: 3.9 L/kg; concentration at 0.5 h [7]: 5800 nM; Activity [9]: 34%; bioavailability [10]: 13%; clearance [12]: 45.8 mL/min/kg; concentration at 4.5 h [13]: 700 nM; concentration [14]: 1900 nM |
| CN(c1cc(C(=O)N[C@H](CO)Cc2cc(F)cc(F)c2)cc(NCC2CC2)n1)S(C)(=O)=O | 5.96 |  |  |  |  |  |
| CCCN(CC1CC1)c1cc(C(=O)N[C@H](CO)Cc2ccccc2)cc(N(C)S(=O)(=O)C(C)C)n1 | 6.46 | < 0.07 | 3.6 | < 4.70 | 1400 nM |  |

Second part, led by results:

| pIC50 [3] | Ratio [4] | Ratio [8] | pIC50 [11] | concentration at 0.5 h [15] | Structure (SMILES) | also measured |
| --- | --- | --- | --- | --- | --- | --- |
| 7.74 | 3.4 | 4.8 | 6.04 |  | CC(C)S(=O)(=O)N(C)c1cc(C(=O)N[C@@H](Cc2ccccc2)[C@@H](N)CF)cc(N(C)C[C@H]2C[C@@H]2C)n1 | Cmax [5]: 200 nM; Vd [6]: 4.2 L/kg; bioavailability [10]: 8%; clearance [12]: 59.1 mL/min/kg |
| 7.85 |  |  | < 4.70 |  | CC(C)S(=O)(=O)N(C)c1cc(C(=O)N[C@H](CO)Cc2cc(F)cc(F)c2)cc(NC[C@H]2C[C@@H]2C)n1 |  |
|  |  |  |  | 3080 nM | CC1CC1CN(C)c1cc(C(=O)N[C@@H](Cc2cc(F)cc(F)c2)[C@@H](N)CF)cc(N(C)S(=O)(=O)C(C)C)n1 (mixture of isomers) |  |
|  |  |  |  | 560 nM | CC1CC1CNc1cc(C(=O)N[C@@H](Cc2ccccc2)[C@@H](N)CF)cc(N(C)S(=O)(=O)C(C)C)n1 (mixture of isomers) |  |
